Reference: ChEMBL document CHEMBL3112482, “Nonclassical antifolates, part 5. Benzodiazepine analogs as a new class of DHFR inhibitors: synthesis, antitumor testing and molecular modeling study” (Eur J Med Chem, 2014)

Assays:
Format in all cases: functional
CCRF-CEM = assay: Growth inhibition of human CCRF-CEM cells at 10 uM after 48 hrs; conditions: read-out: GI
Outline: (§1)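 Single-dose primary screen in the NCI 60 human tumour cell line panel, run at the NCI facility. The panel covers nine subpanels: leukaemia, non-small cell lung, colon, CNS, melanoma, ovarian, renal, prostate and breast. Read-out was percent growth of treated cells, shown as a mean graph and reported as percent growth inhibition.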

SN12C = assay: Growth inhibition of human SN12C cells at 10 uM after 48 hrs; conditions: read-out: GI
Outline: (§2)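 NCI 60-cell-line disease-oriented human tumor panel, single-dose primary screen at 10 µM. Data given as mean-graph percent growth of treated cells, reported as percent growth inhibition (GI %).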

786-0 = assay: Growth inhibition of human 786-0 cells at 10 uM after 48 hrs; conditions: 786-0, 48 h, read-out: GI; outline: as §1
M14 = assay: Growth inhibition of human M14 cells at 10 uM after 48 hrs; conditions: M14, 48 h, read-out: GI; outline: as §1
CAKI-1 = assay: Growth inhibition of human CAKI-1 cells at 10 uM after 48 hrs; conditions: CAKI-1, 48 h, read-out: GI; outline: as §1
SF-295 = assay: Growth inhibition of human SF295 cells at 10 uM after 48 hrs; conditions: SF-295, 48 h, read-out: GI; outline: as §2
[1] = Growth inhibition of human UACC257 cells at 10 uM after 48 hrs; conditions: UACC-257, 48 h, read-out: GI; outline: as §2
HT-29 = assay: Growth inhibition of human HT-29 cells at 10 uM after 48 hrs; conditions: HT-29, 48 h, read-out: GI; outline: as §1
[2] = Growth inhibition of human HOP92 cells at 10 uM after 48 hrs; conditions: HOP-92, 48 h, read-out: GI; outline: as §1
UACC-62 = assay: Growth inhibition of human UACC62 cells at 10 uM after 48 hrs; conditions: UACC-62, 48 h, read-out: GI; outline: as §2
[3] = Cytotoxicity against human colon cancer cells at 10 uM after 48 hrs; conditions: Cancer cell lines; for CC50: read-out: LC50 (the source's name); outline: as §1
[4] = Cytotoxicity against human prostate cancer cells at 10 uM after 48 hrs; conditions: Cancer cell lines
DU-145 = assay: Growth inhibition of human DU145 cells at 10 uM after 48 hrs; conditions: DU-145, 48 h, read-out: GI; outline: as §1
KM12 = assay: Growth inhibition of human KM12 cells at 10 uM after 48 hrs; conditions: KM12, 48 h, read-out: GI; outline: as §1
A498 = assay: Growth inhibition of human A498 cells at 10 uM after 48 hrs; conditions: A498, 48 h, read-out: GI; outline: as §1
HCT-15 = assay: Growth inhibition of human HCT15 cells at 10 uM after 48 hrs; conditions: HCT-15, 48 h, read-out: GI; outline: as §1
MDA-MB-468 = assay: Growth inhibition of human MDA-MB-468 cells at 10 uM after 48 hrs; conditions: MDA-MB-468, 48 h, read-out: GI; outline: as §1
[5] = Cytotoxicity against human breast cancer cells at 10 uM after 48 hrs; conditions: Cancer cell lines; outline: as §1
BT-549 = assay: Growth inhibition of human BT549 cells at 10 uM after 48 hrs; conditions: BT-549, 48 h, read-out: GI; outline: as §1
NCI-H522 = assay: Growth inhibition of human NCI-H522 cells at 10 uM after 48 hrs; conditions: NCI-H522, 48 h, read-out: GI; outline: as §1
[6] = Cytotoxicity against human CNS cancer cells at 10 uM after 48 hrs; conditions: Cancer cell lines; for CC50: read-out: LC50 (the source's name)
IGROV-1 = assay: Growth inhibition of human IGROV1 cells at 10 uM after 48 hrs; conditions: IGROV-1, 48 h, read-out: GI; outline: as §1
[7] = Cytotoxicity against human melanoma cells at 10 uM after 48 hrs; conditions: Melanoma cell; for CC50: read-out: LC50 (the source's name); outline: as §1
MOLT-4 = assay: Growth inhibition of human MOLT4 cells at 10 uM after 48 hrs; conditions: MOLT-4, 48 h, read-out: GI; outline: as §1
COLO 205 = assay: Growth inhibition of human COLO205 cells at 10 uM after 48 hrs; conditions: COLO 205, 48 h, read-out: GI; outline: as §1
NCI-H460 = assay: Growth inhibition of human NCI-H460 cells at 10 uM after 48 hrs; conditions: NCI-H460, 48 h, read-out: GI; outline: as §1
[8] = Growth inhibition of human RXF393 cells at 10 uM after 48 hrs; conditions: RXF 393, 48 h, read-out: GI; outline: as §1
HCT-116 = assay: Growth inhibition of human HCT116 cells at 10 uM after 48 hrs; conditions: HCT-116, 48 h, read-out: GI; outline: as §1
[9] = Growth inhibition of human HCC2998 cells at 10 uM after 48 hrs; conditions: HCC 2998, 48 h, read-out: GI; outline: as §1

Nc1nc2c(c(-c3ccc(Cl)cc3)n1)CCC/C2=C\c1ccc(Cl)cc1
inhibition of growth at 10 µM (CCRF-CEM): < 30% | inhibition of growth at 10 µM (SN12C): < 30% | inhibition of growth at 10 µM (786-0): < 30% | inhibition of growth at 10 µM (M14): 89% | inhibition of growth at 10 µM (CAKI-1): < 30% | inhibition of growth at 10 µM (SF-295): 32.5% | inhibition of growth at 10 µM [1]: < 30% | inhibition of growth at 10 µM (HT-29): 92.3% | inhibition of growth at 10 µM [2]: < 30% | inhibition of growth at 10 µM (UACC-62): < 30% | GI50 [3]: 4 µM | TGI [3]: 12.5 µM | CC50 [3]: 51.3 µM | GI50 [4]: 12.3 µM | LC50 [4]: 95 µM | TGI [4]: 51.2 µM | inhibition of growth at 10 µM (DU-145): < 30% | inhibition of growth at 10 µM (KM12): 97.7% | inhibition of growth at 10 µM (A498): 45.3% | inhibition of growth at 10 µM (HCT-15): 41.7% | inhibition of growth at 10 µM (MDA-MB-468): 37.8% | GI50 [5]: 23.6 µM | LC50 (concentration killing 50% of cells) [5]: 92.2 µM | TGI [5]: 70.9 µM | inhibition of growth at 10 µM (BT-549): < 30% | inhibition of growth at 10 µM (NCI-H522): 81% | GI50 [6]: 13.7 µM | TGI [6]: 53.1 µM | CC50 [6]: 91.9 µM | inhibition of growth at 10 µM (IGROV-1): < 30% | GI50 [7]: 15.4 µM | TGI [7]: 36.5 µM | CC50 [7]: 80 µM | inhibition of growth at 10 µM (MOLT-4): 35.1% | inhibition of growth at 10 µM (COLO 205): < 30% | inhibition of growth at 10 µM (NCI-H460): < 30% | inhibition of growth at 10 µM [8]: 65.5%

COc1ccc(/C=C2\CCCc3c2nc(N)nc3-c2ccc(OC)cc2)cc1
inhibition of growth at 10 µM (CCRF-CEM): < 30% | inhibition of growth at 10 µM (SN12C): < 30% | inhibition of growth at 10 µM (786-0): < 30% | inhibition of growth at 10 µM (M14): < 30% | inhibition of growth at 10 µM (CAKI-1): < 30% | inhibition of growth at 10 µM (SF-295): < 30% | inhibition of growth at 10 µM [1]: < 30% | inhibition of growth at 10 µM (HT-29): < 30% | inhibition of growth at 10 µM [2]: 31.4% | inhibition of growth at 10 µM (UACC-62): 32.1% | inhibition of growth at 10 µM (DU-145): < 30% | inhibition of growth at 10 µM (KM12): < 30% | inhibition of growth at 10 µM (A498): < 30% | inhibition of growth at 10 µM (HCT-15): < 30% | inhibition of growth at 10 µM (HCT-116): < 30% | inhibition of growth at 10 µM (BT-549): < 30% | inhibition of growth at 10 µM (NCI-H522): < 30% | inhibition of growth at 10 µM (IGROV-1): < 30% | inhibition of growth at 10 µM [9]: < 30% | inhibition of growth at 10 µM (MOLT-4): < 30% | inhibition of growth at 10 µM (COLO 205): < 30% | inhibition of growth at 10 µM (NCI-H460): < 30% | inhibition of growth at 10 µM [8]: < 30%

Cc1nc2c(c(-c3ccc(Cl)cc3)n1)CCC/C2=C\c1ccc(Cl)cc1
inhibition of growth at 10 µM (CCRF-CEM): < 30% | inhibition of growth at 10 µM (SN12C): < 30% | inhibition of growth at 10 µM (786-0): < 30% | inhibition of growth at 10 µM (M14): 34.7% | inhibition of growth at 10 µM (CAKI-1): < 30% | inhibition of growth at 10 µM (SF-295): < 30% | inhibition of growth at 10 µM [1]: < 30% | inhibition of growth at 10 µM (HT-29): 45.6% | inhibition of growth at 10 µM [2]: < 30% | inhibition of growth at 10 µM (UACC-62): < 30% | inhibition of growth at 10 µM (DU-145): < 30% | inhibition of growth at 10 µM (KM12): 62% | inhibition of growth at 10 µM (A498): < 30% | inhibition of growth at 10 µM (HCT-15): < 30% | inhibition of growth at 10 µM (MDA-MB-468): < 30% | inhibition of growth at 10 µM (BT-549): 34% | inhibition of growth at 10 µM (NCI-H522): < 30% | inhibition of growth at 10 µM (IGROV-1): < 30% | inhibition of growth at 10 µM [9]: 58.5% | inhibition of growth at 10 µM (MOLT-4): < 30% | inhibition of growth at 10 µM (COLO 205): < 30% | inhibition of growth at 10 µM (NCI-H460): < 30% | inhibition of growth at 10 µM [8]: < 30%

Nc1nc2c(c(-c3ccc(Br)cc3)n1)CCC/C2=C\c1ccc(Br)cc1
inhibition of growth at 10 µM (CCRF-CEM): < 30% | inhibition of growth at 10 µM (SN12C): < 30% | inhibition of growth at 10 µM (786-0): < 30% | inhibition of growth at 10 µM (M14): 38.1% | inhibition of growth at 10 µM (CAKI-1): < 30% | inhibition of growth at 10 µM (SF-295): < 30% | inhibition of growth at 10 µM [1]: < 30% | inhibition of growth at 10 µM (HT-29): 67.8% | inhibition of growth at 10 µM [2]: < 30% | inhibition of growth at 10 µM (UACC-62): < 30% | inhibition of growth at 10 µM (DU-145): < 30% | inhibition of growth at 10 µM (KM12): 53% | inhibition of growth at 10 µM (A498): < 30% | inhibition of growth at 10 µM (HCT-15): < 30% | inhibition of growth at 10 µM (MDA-MB-468): < 30% | inhibition of growth at 10 µM (BT-549): < 30% | inhibition of growth at 10 µM (NCI-H522): 51.6% | inhibition of growth at 10 µM (IGROV-1): < 30% | inhibition of growth at 10 µM [9]: 51.5% | inhibition of growth at 10 µM (MOLT-4): < 30% | inhibition of growth at 10 µM (COLO 205): < 30% | inhibition of growth at 10 µM (NCI-H460): < 30% | inhibition of growth at 10 µM [8]: < 30%

Clc1ccc(/C=C2\CCCC3=C(c4ccc(Cl)cc4)Nc4ccccc4N=C32)cc1
inhibition of growth at 10 µM (CCRF-CEM): < 30% | inhibition of growth at 10 µM (SN12C): < 30% | inhibition of growth at 10 µM (786-0): < 30% | inhibition of growth at 10 µM (M14): 70.9% | inhibition of growth at 10 µM (CAKI-1): < 30% | inhibition of growth at 10 µM (SF-295): < 30% | inhibition of growth at 10 µM [1]: < 30% | inhibition of growth at 10 µM (HT-29): 84.1% | inhibition of growth at 10 µM [2]: 39.4% | inhibition of growth at 10 µM (UACC-62): < 30% | GI50 [3]: 2.4 µM | TGI [3]: 6.4 µM | CC50 [3]: 38.8 µM | GI50 [4]: 5.1 µM | LC50 [4]: > 100 µM | TGI [4]: 61.9 µM | inhibition of growth at 10 µM (DU-145): < 30% | inhibition of growth at 10 µM (KM12): 82.7% | inhibition of growth at 10 µM (A498): 32.8% | inhibition of growth at 10 µM (HCT-15): 36.4% | inhibition of growth at 10 µM (MDA-MB-468): 40% | GI50 [5]: 4.6 µM | LC50 (concentration killing 50% of cells) [5]: 88.1 µM | TGI [5]: 58.2 µM | inhibition of growth at 10 µM (BT-549): < 30% | inhibition of growth at 10 µM (NCI-H522): 80.1% | GI50 [6]: 4.9 µM | TGI [6]: 52.4 µM | CC50 [6]: 84.3 µM | inhibition of growth at 10 µM (IGROV-1): < 30% | inhibition of growth at 10 µM [9]: < 30% | GI50 [7]: 9.5 µM | TGI [7]: 24.3 µM | CC50 [7]: 64.2 µM | inhibition of growth at 10 µM (MOLT-4): 34.2% | inhibition of growth at 10 µM (COLO 205): 31.9% | inhibition of growth at 10 µM (NCI-H460): < 30% | inhibition of growth at 10 µM [8]: 34.7%
